Source: PubChem BioAssay
MrgX1 antag: human MrgX1 receptor antagonism, primary screen. Q96LB2. MRGX1-HEK293 calcium flux, Fluo-4, BAM8-22 antagonism; stronger effect = lower value. B-score at 10 µM. 310,000 tested, 1.3% active. AID 588676;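 active = calcium-response B-score plate-corrected more than 3 library SD below zero, starting fluorescence within 5 deviations, no agonist response on first addition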;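 also: peak minus trough fluorescence over baseline after final BAM8-22 challenge near maximal dose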
Target sequence (Q96LB2 whole entry, looked up): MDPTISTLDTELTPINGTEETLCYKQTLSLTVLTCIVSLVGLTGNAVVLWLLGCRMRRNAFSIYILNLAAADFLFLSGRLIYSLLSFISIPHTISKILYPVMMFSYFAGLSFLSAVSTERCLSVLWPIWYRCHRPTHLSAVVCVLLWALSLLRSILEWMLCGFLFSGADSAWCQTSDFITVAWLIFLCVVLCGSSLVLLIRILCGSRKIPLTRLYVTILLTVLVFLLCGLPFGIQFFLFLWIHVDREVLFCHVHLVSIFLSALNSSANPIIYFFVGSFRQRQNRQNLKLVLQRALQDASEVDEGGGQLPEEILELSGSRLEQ
MrgX1 allo act: allosterically activates human MrgX1 receptor signaling. MrgX1-HEK293, Fluo-4 calcium flux, FDSS; stronger effect = higher value. B-score at 10 µM. 310,000 tested, 0.63% active. AID 588675;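 active = plate-corrected calcium response at least 3 library SD above typical, normal starting fluorescence, not activating the receptor alone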;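 also: compound read alongside a low EC10 to EC30 dose of BAM8-22 agonist; peak minus trough fluorescence over baseline measured at the second addition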
MrgX1 agonist: human MrgX1 receptor agonism, primary screen; MrgX1-HEK293 cells, Fluo-4 calcium fluorescence, agonist mode; stronger effect = higher value; B-score at 10 µM; 310,000 tested, 0.44% active;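 active = calcium response B-score plate-corrected fluorescence ratio at least 3 library SD, with starting fluorescence B-score inside 5 SD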
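Material: MrgX1-expressing HEK293 cells / Dosing: compound as first of three additions / Incubation: overnight seeding, then 1 h dark dye loading / Signal: Fluo-4 NW calcium fluorescence / Evaluation: B-scored fluorescence response ratio / Benchmarks: positive and negative control wells on each plate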
RGS4 act: RGS4 potentiation or activation; HEK293 M3R/inducible RGS4, carbachol calcium flux Fluo4; stronger effect = lower value; B-score at 10 µM; 310,000 tested, 0.92% active;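 active = B-score of the integrated calcium signal more than 4 SD below the library mean, with starting fluorescence not abnormally high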;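 also: negative B-score means reduced calcium response which marks RGS4 activation or potentiation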
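Material: Inducible-RGS4 HEK293 cells carrying M3 receptor; also added: carbachol at ECmax as muscarinic agonist stimulus; incubation: compound preincubation 20 min at room temperature before agonist; signal: Fluo4-AM (2 µM) calcium-flux fluorescence, kinetic read; measure: integrated calcium ratio converted to B score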
RGS4 block: human RGS4 inhibition. P49798. HEK293 M3R/RGS4 inducible, Fluo-4 calcium flux; stronger effect = higher value; triggered by carbachol at its EC20. B-score at 10 µM. 310,000 tested, 0.45% active;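 active = B-score, a plate-corrected calcium signal, over three deviations above library mean, with baseline fluorescence within five deviations of library mean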;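 also: RGS4 expression induced by doxycycline in cells with stable M3 receptor; B-score is computed from the integrated fluorescence ratio over baseline after carbachol; higher B-score means a larger calcium signal and so more RGS4 inhibition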
Target sequence (P49798 whole entry, looked up): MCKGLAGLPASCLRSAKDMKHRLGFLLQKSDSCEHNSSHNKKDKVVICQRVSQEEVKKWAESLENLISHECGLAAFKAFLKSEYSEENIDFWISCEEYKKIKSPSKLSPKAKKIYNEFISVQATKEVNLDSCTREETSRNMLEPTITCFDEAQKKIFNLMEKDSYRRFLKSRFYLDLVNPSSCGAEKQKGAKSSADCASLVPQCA
MrgX1 ant reconf: confirmation of human MrgX1 receptor antagonists; shares compounds with MrgX1 antag; MrgX1-HEK293, BAM8-22 calcium flux, Fluo-4; stronger effect = lower value; remaining BAM8-22 calcium response % of control (stronger effect = lower value), % at 10 µM; 2,300 tested, 19% active; AID 602420;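 active = remaining agonist calcium response no higher than 100% minus 3 SD of agonist-only control wells, with starting fluorescence near control levels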;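 also: agonist BAM8-22 given at a near maximal EC90 to ECmax level; peak minus minimum fluorescence divided by baseline after agonist addition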
HEK293 Ca flux: MrgX1 antagonist counter-screen hit in parental HEK293 cells; 4,000 tested, 2% active; shares compounds with MrgX1 antag; fluorescence ratio F(max-min)/F0 at 10 µM; Fluo-4 calcium fluorescence, FDSS;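 active = duplicate-averaged calcium fluorescence ratio at least three times the standard deviation of buffer wells, a nonspecific response in parental cells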
HEK293 Ca counter: counter-screen for MrgX1 allosteric activators: effect in parental HEK293 cells. shares compounds with MrgX1 antag. fluorescence ratio F(max-min)/F0 at 10 µM. parental HEK293 calcium flux, Fluo-4 fluorescence ratio; stronger effect = higher value. 4,000 tested, 0.4% active. AID 624114;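 active = calcium fluorescence ratio, averaged over duplicates, at least 3 SD of the buffer-well ratio, meaning a nonspecific response in receptor-free cells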;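 also: untransfected parental HEK293 lacking MrgX1 used as counterscreen for MrgX1 allosteric activators; fluorescence change taken during the second addition on a kinetic imager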
HEK293 Ca cntr2: activity in parental HEK293 cells lacking MrgX1 receptor | shares compounds with MrgX1 antag | 4,000 tested, 8.7% active | AID 624115 | fluorescence ratio F(max-min)/F0 at 10 µM | Fluo-4 calcium fluorescence (FDSS); stronger effect = higher value;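 active = calcium fluorescence ratio at least three times the spread of buffer wells, meaning a non-specific response in parental cells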
Hits are given with their value. Rows were chosen to be rich in hits. Some 3.5% of all compounds tested hit in one or more screens of this group.

How did COC(=O)CS(=O)(=O)c1cc(Br)cc2c1N(C(C)=O)CC2 do in these assays?
MrgX1 antag: -5.4; MrgX1 allo act: inactive; MrgX1 agonist: inactive; RGS4 act: inactive; RGS4 block: inactive; MrgX1 ant reconf: inactive; HEK293 Ca flux: inactive; HEK293 Ca counter: inactive; HEK293 Ca cntr2: 65

How did COc1ccc(Nc2cc3n(c(=O)n2)CCc2cc(OC)c(OC)cc2-3)c(C)c1 do in these assays?
MrgX1 antag: -6.3; MrgX1 allo act: inactive; MrgX1 agonist: inactive; RGS4 act: inactive; RGS4 block: inactive; MrgX1 ant reconf: inactive; HEK293 Ca flux: inactive; HEK293 Ca counter: inactive; HEK293 Ca cntr2: inactive

What do the screens show for `S=C(NCc1cccnc1)Nc1cc(Cl)cc(Cl)c1`?
MrgX1 antag: -5.1; MrgX1 allo act: inactive; MrgX1 agonist: inactive; RGS4 act: inactive; RGS4 block: inactive; MrgX1 ant reconf: 72%; HEK293 Ca flux: inactive; HEK293 Ca counter: inactive; HEK293 Ca cntr2: 58

What do the screens show for `COc1ccc(N2C(=O)C(Cl)=C(NCc3ccccc3)C2=O)cc1`?
MrgX1 antag: inactive; MrgX1 allo act: inactive; MrgX1 agonist: inactive; RGS4 act: inactive; RGS4 block: inactive

What do the screens show for `Cc1nc(CNS(=O)(=O)c2ccccc2F)cs1`?
MrgX1 antag: -4.6; MrgX1 allo act: inactive; MrgX1 agonist: inactive; RGS4 act: inactive; RGS4 block: inactive; MrgX1 ant reconf: inactive; HEK293 Ca flux: inactive; HEK293 Ca counter: inactive; HEK293 Ca cntr2: inactive

How did O=c1[nH]c(CO)nc2c1oc1ccccc12 do in these assays?
MrgX1 antag: -6.7; MrgX1 allo act: inactive; MrgX1 agonist: inactive; RGS4 act: inactive; RGS4 block: inactive; MrgX1 ant reconf: inactive; HEK293 Ca flux: inactive; HEK293 Ca counter: inactive; HEK293 Ca cntr2: inactive

What do the screens show for `CN1C(=O)[C@H]2[C@@H](/C=C/c3ccccc3)N3C(=O)CN(Cc4ccc(-c5ccccc5)cc4)C(=O)[C@@]3(Cc3ccccc3)[C@H]2C1=O`?
MrgX1 antag: inactive; MrgX1 allo act: inactive; MrgX1 agonist: inactive; RGS4 act: inactive; RGS4 block: inactive

What do the screens show for `CCN(CC(=O)NC(C)(C)C)Cc1cc(=O)n2c(-c3ccccc3)csc2n1`?
MrgX1 antag: -4.72; MrgX1 allo act: inactive; MrgX1 agonist: inactive; RGS4 act: inactive; RGS4 block: inactive; MrgX1 ant reconf: inactive; HEK293 Ca flux: inactive; HEK293 Ca counter: inactive; HEK293 Ca cntr2: inactive

How did Cc1nnc2n(c1=O)N=C(c1ccc(Cl)cc1)CS2 do in these assays?
MrgX1 antag: inactive; MrgX1 allo act: inactive; MrgX1 agonist: inactive; RGS4 act: inactive; RGS4 block: inactive

How did O=C(NNC(=S)NC(=O)c1ccc(Br)cc1)c1ccc([N+](=O)[O-])cc1 do in these assays?
MrgX1 antag: inactive; MrgX1 allo act: inactive; MrgX1 agonist: inactive; RGS4 act: inactive; RGS4 block: inactive

How did CN1CCc2c(sc3c2C(=O)NC(c2ccccc2)N3)C1 (configuration not stated) do in these assays?
MrgX1 antag: -9.5; MrgX1 allo act: inactive; MrgX1 agonist: inactive; RGS4 act: inactive; RGS4 block: inactive; MrgX1 ant reconf: inactive; HEK293 Ca flux: inactive; HEK293 Ca counter: inactive; HEK293 Ca cntr2: inactive

What do the screens show for `O=C(Nc1ccc(Cl)c(Cl)c1)Nc1ccccc1NS(=O)(=O)c1cccs1`?
MrgX1 antag: -7.3; MrgX1 allo act: inactive; MrgX1 agonist: inactive; RGS4 act: inactive; RGS4 block: inactive; MrgX1 ant reconf: 74%; HEK293 Ca flux: inactive; HEK293 Ca counter: inactive; HEK293 Ca cntr2: inactive

What do the screens show for `COc1ccc(CNC(=O)CSc2nnnn2-c2ccccc2)cc1`?
MrgX1 antag: -9.9; MrgX1 allo act: inactive; MrgX1 agonist: inactive; RGS4 act: inactive; RGS4 block: inactive; MrgX1 ant reconf: inactive; HEK293 Ca flux: inactive; HEK293 Ca counter: inactive; HEK293 Ca cntr2: inactive

What do the screens show for `S=C(NC1CCCC1)NN1CCOCC1`?
MrgX1 antag: inactive; MrgX1 allo act: inactive; MrgX1 agonist: inactive; RGS4 act: inactive; RGS4 block: inactive

Results for Cc1noc(NS(=O)(=O)c2ccc(NC(=O)c3nn(-c4ccc(F)cc4)ccc3=O)cc2)c1C ?
MrgX1 antag: inactive; MrgX1 allo act: inactive; MrgX1 agonist: inactive; RGS4 act: inactive; RGS4 block: inactive

Results for Cc1nc(-c2ccc(Cl)cc2)sc1C1(C)CC(c2ccc(F)cc2)=NO1 (configuration not stated) ?
MrgX1 antag: inactive; MrgX1 allo act: inactive; MrgX1 agonist: inactive; RGS4 act: inactive; RGS4 block: inactive

What do the screens show for `O=C(NC1CCCCC1)C(=S)N1CCOCC1`?
MrgX1 antag: -5.42; MrgX1 allo act: inactive; MrgX1 agonist: inactive; RGS4 act: inactive; RGS4 block: inactive; MrgX1 ant reconf: inactive; HEK293 Ca flux: inactive; HEK293 Ca counter: inactive; HEK293 Ca cntr2: inactive

Results for Cc1ccc(O)c(NC(=S)NC(=O)Cc2ccc(Cl)cc2)c1 ?
MrgX1 antag: -24; MrgX1 allo act: inactive; MrgX1 agonist: inactive; RGS4 act: -7.5; RGS4 block: inactive; MrgX1 ant reconf: 27%; HEK293 Ca flux: inactive; HEK293 Ca counter: inactive; HEK293 Ca cntr2: inactive

How did CCC1CCCCN1C(=O)N[C@@H](Cc1ccccc1)C(=O)O (some centres not stated) do in these assays?
MrgX1 antag: -5; MrgX1 allo act: inactive; MrgX1 agonist: inactive; RGS4 act: inactive; RGS4 block: inactive; MrgX1 ant reconf: inactive; HEK293 Ca flux: inactive; HEK293 Ca counter: inactive; HEK293 Ca cntr2: inactive

What do the screens show for `O=C(Cc1ccccc1)Nc1ccc(NC(=O)c2ccco2)cc1Cl`?
MrgX1 antag: inactive; MrgX1 allo act: inactive; MrgX1 agonist: inactive; RGS4 act: inactive; RGS4 block: inactive

Results for CC(=O)Nc1ccc(NC(=O)C(C)OC(=O)CN(C)S(=O)(=O)c2ccc(Cl)cc2)cc1 (configuration not stated) ?
MrgX1 antag: -6.1; MrgX1 allo act: inactive; MrgX1 agonist: inactive; RGS4 act: inactive; RGS4 block: inactive; MrgX1 ant reconf: inactive; HEK293 Ca flux: inactive; HEK293 Ca counter: inactive; HEK293 Ca cntr2: inactive

Results for O=C(Cc1n[nH]c(=O)c2ccccc12)OCC(=O)c1ccccc1Cl ?
MrgX1 antag: inactive; MrgX1 allo act: inactive; MrgX1 agonist: inactive; RGS4 act: inactive; RGS4 block: inactive

Results for NC(=O)C1CCN(C(=O)NC2CC(=O)N(c3ccc4c(c3)OCCO4)C2)CC1 (configuration not stated) ?
MrgX1 antag: -6.9; MrgX1 allo act: inactive; MrgX1 agonist: inactive; RGS4 act: inactive; RGS4 block: inactive; MrgX1 ant reconf: inactive; HEK293 Ca flux: inactive; HEK293 Ca counter: inactive; HEK293 Ca cntr2: inactive

What do the screens show for `Cc1c(C(=O)c2cccc(F)c2)c2ccccn2c1CCC#N`?
MrgX1 antag: -10; MrgX1 allo act: inactive; MrgX1 agonist: inactive; RGS4 act: inactive; RGS4 block: inactive; MrgX1 ant reconf: 84%; HEK293 Ca flux: inactive; HEK293 Ca counter: inactive; HEK293 Ca cntr2: inactive
